In the library only some 1.1% were active in any assay of this set; here they are far more common.
Diaph act CS: counter-screen for diaphorase-based assays: diaphorase activators and chemical reducers; Diaphorase/resazurin coupled assay, resorufin fluorescence, 16 min; stronger effect = higher value; 1 = vehicle wells, 0 = NADH-free wells; activation factor at 20 µM; 190,000 compounds, 0.005% hits; AID 1229;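 active = diaphorase activity raised at least twofold by the compound at 20 µM; inactive = activation factor below 2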
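Test system: Clostridium kluyveri diaphorase, purified enzyme. Buffer or medium: 50 mM HEPES pH 7.4 buffer plus MgCl2 and Tween 20. Also added: 0.114 mM NADH and 0.1 mM resazurin, final amounts. Dosing: compound 20 µM once, DMSO 1%. Schedule: 16 min enzyme reaction, ambient temperature. Detection: fluorescence of resorufin, 544 nm excitation, 590 nm emission.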
Diaphorase inh: inhibits diaphorase or chemically oxidizes, flagging diaphorase assay artifacts; 190,000 compounds, 0.69% hits; inhibition, % at 20 µM; diaphorase resazurin-to-resorufin fluorescence, NADH, 16 min; bacterial (C. kluyveri) enzyme, not human; AID 1217;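 active = primary screen inhibition at 20 µM above a set limit, cut at about 50% in these data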;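 note: plate controls were DMSO with full reaction for no effect and wells lacking NADH for full effect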
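controls = No-NADH positive control and DMSO neutral control | system = Clostridium kluyveri diaphorase enzyme | timing = reaction incubation of 16 min at room temperature | signal = resorufin fluorescence 544/590 nm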
Tb hexokinase: blocks Trypanosoma brucei hexokinase 1 activity. inhibition, % at 10 µM. 220,000 compounds, 0.11% hits. recombinant TbHK1, G6PDH-coupled NADH A340;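 active = inhibition of 50% or more in the single-dose primary screen; inactive = inhibition below 50%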
G6PDH CS: inhibits Leuconostoc G6PDH, flagging false hits in G6PDH-based assays; AID 1020; 200,000 compounds, 0.12% hits; inhibition, % at 5 µM; Purified L. mesenteroides G6PDH, diaphorase/resazurin coupled fluorescence, 45 min; in the data active = inhibition above about 50%
PMI act: phosphomannose isomerase (human) activation | activation factor at 20 µM | P34949 | 190,000 compounds, 0.005% hits | purified human PMI, coupled resazurin fluorescence, 20 min; stronger effect = higher value; 1 = vehicle control, 0 substrate-free wells;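 active = activation factor of 2 or more at 20 µM, relative to plate controls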
Target sequence (P34949 whole entry, looked up): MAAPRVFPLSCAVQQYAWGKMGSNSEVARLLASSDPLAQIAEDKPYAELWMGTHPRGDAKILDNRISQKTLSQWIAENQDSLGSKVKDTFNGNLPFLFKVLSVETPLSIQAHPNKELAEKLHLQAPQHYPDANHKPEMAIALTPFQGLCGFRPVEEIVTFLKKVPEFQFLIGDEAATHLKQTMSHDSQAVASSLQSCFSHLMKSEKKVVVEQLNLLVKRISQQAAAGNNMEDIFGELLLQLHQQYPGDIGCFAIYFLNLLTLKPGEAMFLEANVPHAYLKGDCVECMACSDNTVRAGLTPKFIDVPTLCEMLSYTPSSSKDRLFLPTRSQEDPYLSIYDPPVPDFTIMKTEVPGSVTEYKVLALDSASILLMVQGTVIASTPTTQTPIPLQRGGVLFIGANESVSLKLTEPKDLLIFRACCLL
PMI act satM6P: activators of human phosphomannose isomerase at near-saturating mannose 6-phosphate. P34949. coupled PMI enzyme assay, resazurin fluorescence, 20 min; stronger effect = higher value; 1 = untreated enzyme, 0 = substrate-free blank. activation factor at 20 µM. 190,000 compounds, 0.34% hits;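 active = activation factor of 2 or more at 20 µM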
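Material: human phosphomannose isomerase with PGI, G6PDH, diaphorase coupling enzymes / Reagent: Man-6-P substrate 1.0 mM / Dosing: single compound dose of 20 µM, 1% DMSO final / Incubation: enzyme reaction with compound 20 min at room temperature / Signal: resorufin fluorescence (Ex 544/Em 590 nm) from resazurin via diaphorase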
* hit, by the source's call; · = no result shown.

SMILES	Diaph act CS	Diaphorase inh	Tb hexokinase	G6PDH CS	PMI act	PMI act satM6P
O=C1C=C(NCCN2CCOCC2)C(=O)c2cnccc21	0.8	23	-3	60*	0.7	0.5
COC(=O)c1ccc(COc2ccc(/C=N/Nc3cccc(C(=O)O)c3)cc2)cc1	·	·	-3	·	·	·
COc1ccc(/C=N/NC(=O)c2ccc(C)cc2)cc1CN1CCN(c2ccc(F)cc2)CC1	0.9	13	-7	0	1	1
O=C(NC1CCS(=O)(=O)C1)/C(=C\c1ccco1)NC(=O)c1ccccc1 (configuration not stated)	·	·	-22	·	·	·
O=C(O)CC/C(=N/Nc1ncc(C(F)(F)F)cc1Cl)C(=O)O	0.5	53*	-3	10	0.6	0.6
CC(=O)NC(c1ccc(C)cc1)c1cc([N+](=O)[O-])c2cccnc2c1O (configuration not stated)	0.4	60*	16	61*	0.7	0.4
Nc1nc2ccccc2n1C(=O)c1cccs1	1	1	-14	-1	1.1	1
COc1cc2cccc(OC)c(=O)c2c(O)c1OC	0.9	14	-4	7	0.9	1
CCC1CCCCN1C(=S)Nc1cccc(S(=O)(=O)N(C)C)c1 (configuration not stated)	1	3	-1	3	1	1.1
CCCCCCCC(=O)N/N=C(/C)c1c(O)cc(C)oc1=O	0.8	20	-8	7	1	1.1
C=CCNC(=S)NNC(=O)c1cc(O)ccc1O	0.7	34	-5	22	0.8	0.8
O=C(CN1CCN(CCN2C(=O)c3cccc4cccc(c34)C2=O)CC1)c1ccc(Cl)cc1	1	0	-3	-19	1.7	2.6*
CCOC(=O)c1c(OCC)[nH]c2c1cc(O)c1ccccc12	0.3	74*	6	8	0.7	0.5
COc1ccccc1CNC(=O)CN(C)S(=O)(=O)c1cccc2cccnc12	·	·	7	·	·	·
CC(=O)c1cccc(NC(=O)C(CC(C)C)NC(=O)C2CCCCC2)c1 (configuration not stated)	1.1	-11	-2	7	1.1	1
Brc1ccc(-c2ncc3ccccn23)cc1	·	·	-28	·	·	·
N#CC(C#N)=c1ccc2c(c1)N1C3=C(CCCC3)CC3CCCCC31N=2 (configuration not stated)	0.2	76*	-7	-32	0.8	0.8
COc1cc2c(cc1OC)C1=C(C#N)CCC(=NC(=O)c3ccco3)N1CC2	1.1	-6	-17	4	1.1	1
COC(=O)c1ccc2c(c1O)C(=O)c1ccccc1C2=O	0.9	11	-9	53*	1	1.2
CCn1c2ccccc2c2cc(/C=N/n3cn[nH]c3=S)ccc21	0.4	62*	-18	3	0.9	1
CCc1ccc(S(=O)(=O)/N=C2/C=C(Sc3ncn[nH]3)C(=O)c3ccccc32)cc1	0.5	48	38	52*	0	0.1
c1ccc(N/N=C(\Cc2ncc[nH]2)c2ccccc2)cc1	0.9	12	-7	5	1.5	2.3*
CC(=O)n1cc([C@H]2C=C(C(=O)N3CCN(Cc4ccc5c(c4)OCO5)CC3)O[C@@H](OCCCCO)C2)c2ccccc21	0.4	56*	-11	18	0.8	1
COc1ccc(NC(=O)CN(c2ccccc2)S(=O)(=O)N(C)C)cc1Cl	0.3	68*	6	-4	1	1
COc1ccc(CN(Cc2ccc(C(=O)O)cc2)C(=S)Nc2ccc(C)cc2)cc1OC	1.1	-5	-3	4	0.8	0.9
SMILES	Diaph act CS	Diaphorase inh	Tb hexokinase	G6PDH CS	PMI act	PMI act satM6P
O=C(N/N=C/c1c(O)ccc2ccccc12)c1ccc[n+](CCO)c1	0.5	54*	-11	-18	0.8	0.7
O=C1c2cccc3c(N4CCCCC4)ccc(c23)C(=O)N1c1ccccc1O	0.4	61*	-6	9	0.9	0.9
COc1ccc(-c2ocnc2C(=O)NCc2nn(-c3ccccc3)nc2C)cc1	·	·	-7	·	·	·
CCOc1ccc(NC2=C(Cl)C(=O)N(Cc3ccccc3)C2=O)cc1	0.9	14	5	9	0.9	0.9
CCSc1ncc(/C=N/Nc2ccc(F)cc2)n1C	0.7	25	-14	4	1.2	2*
CCN(CC)CCNc1cc(C)nc2c1C(=O)C(=O)C=C2N1CCCCC1	·	·	-7	51*	·	·
Cc1ccc(-c2nn(CC(=O)N3CCOCC3)c(=O)c3ccccc23)cc1S(=O)(=O)N(C)C	·	·	0	·	·	·
Oc1ccc(-c2csc(Nc3ncccn3)n2)cc1O	0.5	52*	-1	29	0.4	0.7
COCCCNC(=S)N1CCC(NC(=O)Nc2ccc(C)cc2)CC1	1	4	-3	8	0.9	0.9
CCOCCCN(C(=O)Cn1nnc(-c2ccc(C)o2)n1)C(C(=O)NCC1CCCO1)c1ccc(F)cc1 (configuration not stated)	·	·	-3	·	·	·
CCCSC1=N/C(=C\C=C\c2ccco2)C(=O)S1	0.5	51*	16	8	1.4	1.4
CN=c1scc(C)n1/N=C/c1ccc(O)c(O)c1O	0.2	76*	-11	41	0.2	0.2
Cc1ccc(NC2=C/C(=N\S(=O)(=O)c3cccs3)c3ccccc3C2=O)c(C)c1	0.8	20	3	52*	1	0.5
CCC(=O)NC(=S)NNC(=O)c1ccc(OC)cc1	0.8	19	-2	0	0.8	0.8
CC(C)(C)OC(=O)[C@H](Cc1ccccc1)NC(=O)c1nc[nH]c1C(=O)NC1CCN(C(=O)OC(C)(C)C)CC1	0.5	52*	-12	14	0.7	0.7
CC(C)(C)CN1CCNC(=O)C1CC(=O)NCCN1CCCc2ccccc21 (configuration not stated)	0.8	20	0	13	0.8	0.5
Cc1cc(NC(=O)Nc2ccc(Cl)c(Cl)c2)n(-c2ccccc2)n1	·	·	-1	·	·	·
Cc1cc(O)c(C=Nc2cccc(Cl)c2)c(=O)o1	0.9	12	-3	-7	1.1	1.2
CCOC(=O)c1c(C)n(C)c2cc(OCCN(CC)CC)ccc12	0.8	18	5	2	0.9	0.9
COc1ccccc1-c1nnc2n1N=C(c1ccc(O)c(O)c1)CS2	0.5	51*	-23	32	0.6	0.9
CCn1c(C)c(C(C)=O)c(N2CCCC2)nc1=S	0.4	57*	4	-6	1	1
O=C(NNc1ccccc1)C(=O)NNS(=O)(=O)c1ccc(CCCl)cc1	·	·	29	·	·	·
